These results are taken from ChEMBL document CHEMBL4808198, “Synthesis, bioevaluation and docking studies of new imidamide derivatives as nitric oxide synthase inhibitors” (Bioorg Med Chem, 2021).

For series [1], the target named is T1, Nitric oxide synthase, inducible (Homo sapiens, UniProt P35228). Nature of the series: Inhibition of N-terminal His-tagged human recombinant iNOS expressed in Escherichia coli assessed as reduction in L-[3H]-citrulline level using L-[3H]-arginine as substrate at 1 mM incubated for 30 mins by liquid scintillation method relative to control.
The target in series [2] is T2, Nitric oxide synthase 1 (Homo sapiens, UniProt P29475). Nature of the series: Inhibition of human recombinant nNOS expressed in Escherichia coli assessed as reduction in L-[3H]-citrulline level using L-[3H]-arginine as substrate at 1 mM incubated for 30 mins by liquid scintillation method relative to control.
For series [3], the system named is HUVEC. Nature of the series: Cytotoxicity against HUVEC assessed as reduction in cell viability at 10 to 100 uM measured after 30 mins by MTT assay. Format: cell-based. The following applies: human, 0.5 h, 500 µM, in the assay text read “10 to 500 uM” for “10 to 100 uM”. In outline: (§1)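 HUVECs seeded at 1x10⁴ cells/well, grown 24 h at 37 °C, switched to serum-free medium for at least 2 h, then exposed to serial dilutions (10 - 500 µM) for 30 min. MTT added for 3 h at 37 °C, formazan dissolved in DMSO, absorbance read at 570 nm minus 630 nm background. Viability given as % of untreated cells. At least three independent runs in triplicate.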

Series [4] in a line: Cytotoxicity against HUVEC assessed as reduction in cell viability at 500 uM measured after 30 mins by MTT assay relative to control. The format is cell-based. The following applies: human, HUVEC cells, read-out: INH. Put shortly:
as §1
Background: Formazan colour is commonly taken as a measure of viable cells.

Series [5] has as its target T2, Nitric oxide synthase 1. Nature of the series: Inhibition of human recombinant nNOS expressed in Escherichia coli assessed as reduction in L-[3H]-citrulline level using L-[3H]-arginine as substrate incubated for 30 min by scintillation counting.
The target in series [6] is T1, Nitric oxide synthase, inducible. The series can be described thus: Inhibition of N-terminal His-tagged human recombinant iNOS expressed in Escherichia coli assessed as reduction in L-[3H]-citrulline level using L-[3H]-arginine as substrate incubated for 30 min by scintillation counting.
The target in series [7] is T3, Nitric oxide synthase 3 (Rattus norvegicus, UniProt Q62600).
T3 sequence (Q62600 whole entry): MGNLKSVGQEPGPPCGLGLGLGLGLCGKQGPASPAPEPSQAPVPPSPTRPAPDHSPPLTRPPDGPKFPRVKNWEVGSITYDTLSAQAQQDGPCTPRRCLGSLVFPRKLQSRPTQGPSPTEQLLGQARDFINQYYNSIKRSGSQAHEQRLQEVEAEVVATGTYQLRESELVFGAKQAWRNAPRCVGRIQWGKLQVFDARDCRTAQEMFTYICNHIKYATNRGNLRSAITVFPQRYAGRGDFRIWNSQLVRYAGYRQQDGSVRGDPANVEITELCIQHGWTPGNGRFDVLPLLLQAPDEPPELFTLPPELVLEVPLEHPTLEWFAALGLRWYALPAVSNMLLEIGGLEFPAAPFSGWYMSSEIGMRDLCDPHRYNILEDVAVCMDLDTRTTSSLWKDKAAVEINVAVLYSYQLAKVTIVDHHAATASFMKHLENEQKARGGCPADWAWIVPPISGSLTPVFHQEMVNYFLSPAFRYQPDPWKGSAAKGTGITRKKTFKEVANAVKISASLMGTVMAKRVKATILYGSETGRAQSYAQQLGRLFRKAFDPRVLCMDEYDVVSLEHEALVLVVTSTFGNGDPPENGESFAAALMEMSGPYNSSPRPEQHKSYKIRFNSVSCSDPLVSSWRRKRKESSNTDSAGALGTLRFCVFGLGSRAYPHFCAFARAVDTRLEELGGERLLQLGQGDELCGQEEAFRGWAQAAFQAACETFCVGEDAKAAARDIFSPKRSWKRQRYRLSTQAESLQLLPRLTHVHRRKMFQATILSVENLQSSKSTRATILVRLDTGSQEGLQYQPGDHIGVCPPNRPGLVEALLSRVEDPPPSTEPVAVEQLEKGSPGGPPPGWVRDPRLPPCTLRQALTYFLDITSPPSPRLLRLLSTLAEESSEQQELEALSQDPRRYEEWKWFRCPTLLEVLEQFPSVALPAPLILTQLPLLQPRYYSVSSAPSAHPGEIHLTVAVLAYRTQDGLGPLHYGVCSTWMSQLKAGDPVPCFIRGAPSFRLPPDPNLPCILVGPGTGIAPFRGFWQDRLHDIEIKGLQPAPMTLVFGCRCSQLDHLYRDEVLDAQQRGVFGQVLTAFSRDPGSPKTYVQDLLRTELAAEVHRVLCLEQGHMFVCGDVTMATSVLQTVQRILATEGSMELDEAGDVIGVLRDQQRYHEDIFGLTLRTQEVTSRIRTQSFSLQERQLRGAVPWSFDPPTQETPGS
The series can be described thus: Inhibition of eNOS in Wistar rat endothelium-intact thoracic aortic rings assessed as inhibition of acetylcholine-evoked relaxation at 20 uM pretreated with compound for 30 mins followed by norepinephrine addition and later incubated with acetylcholine. Format: tissue-based, Thoracic aorta. The following applies: 0.5 h. Put shortly:
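Rat descending thoracic aortic rings with endothelium, in Krebs at 37 °C gassed with 95% O₂/5% CO₂, 2 g resting tension, isometric recording. Incubated 30 min with compound (20 µM), L-NAME (100 µM) or DMSO vehicle (1/10⁶), contracted with 1 µM norepinephrine, then cumulative acetylcholine. Relaxation given as % of norepinephrine contraction. Two-way ANOVA with Dunnett's test.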

Series [8] deals with T3, Nitric oxide synthase 3. The series can be described thus: Inhibition of eNOS in Wistar rat endothelium-intact thoracic aortic rings assessed as inhibition of acetylcholine-evoked relaxation at 100 uM pretreated with compound for 30 mins followed by norepinephrine addition and later incubated with acetylcholine. The format is tissue-based, Thoracic aorta. The following applies: 0.5 h. In outline:
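Descending thoracic aortic rings with endothelium were held in Krebs solution at 37 °C, gassed with 95% O2/5% CO2, at 2 g resting tension, with isometric force recorded. Rings were incubated 30 min with test agent or DMSO vehicle (1/10⁶), then contracted with 1 µM norepinephrine. At plateau, acetylcholine was added cumulatively. Relaxation is given as % of norepinephrine contraction; n = rings from different rats; two-way ANOVA with Dunnett.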

T2 sequence (P29475 whole entry): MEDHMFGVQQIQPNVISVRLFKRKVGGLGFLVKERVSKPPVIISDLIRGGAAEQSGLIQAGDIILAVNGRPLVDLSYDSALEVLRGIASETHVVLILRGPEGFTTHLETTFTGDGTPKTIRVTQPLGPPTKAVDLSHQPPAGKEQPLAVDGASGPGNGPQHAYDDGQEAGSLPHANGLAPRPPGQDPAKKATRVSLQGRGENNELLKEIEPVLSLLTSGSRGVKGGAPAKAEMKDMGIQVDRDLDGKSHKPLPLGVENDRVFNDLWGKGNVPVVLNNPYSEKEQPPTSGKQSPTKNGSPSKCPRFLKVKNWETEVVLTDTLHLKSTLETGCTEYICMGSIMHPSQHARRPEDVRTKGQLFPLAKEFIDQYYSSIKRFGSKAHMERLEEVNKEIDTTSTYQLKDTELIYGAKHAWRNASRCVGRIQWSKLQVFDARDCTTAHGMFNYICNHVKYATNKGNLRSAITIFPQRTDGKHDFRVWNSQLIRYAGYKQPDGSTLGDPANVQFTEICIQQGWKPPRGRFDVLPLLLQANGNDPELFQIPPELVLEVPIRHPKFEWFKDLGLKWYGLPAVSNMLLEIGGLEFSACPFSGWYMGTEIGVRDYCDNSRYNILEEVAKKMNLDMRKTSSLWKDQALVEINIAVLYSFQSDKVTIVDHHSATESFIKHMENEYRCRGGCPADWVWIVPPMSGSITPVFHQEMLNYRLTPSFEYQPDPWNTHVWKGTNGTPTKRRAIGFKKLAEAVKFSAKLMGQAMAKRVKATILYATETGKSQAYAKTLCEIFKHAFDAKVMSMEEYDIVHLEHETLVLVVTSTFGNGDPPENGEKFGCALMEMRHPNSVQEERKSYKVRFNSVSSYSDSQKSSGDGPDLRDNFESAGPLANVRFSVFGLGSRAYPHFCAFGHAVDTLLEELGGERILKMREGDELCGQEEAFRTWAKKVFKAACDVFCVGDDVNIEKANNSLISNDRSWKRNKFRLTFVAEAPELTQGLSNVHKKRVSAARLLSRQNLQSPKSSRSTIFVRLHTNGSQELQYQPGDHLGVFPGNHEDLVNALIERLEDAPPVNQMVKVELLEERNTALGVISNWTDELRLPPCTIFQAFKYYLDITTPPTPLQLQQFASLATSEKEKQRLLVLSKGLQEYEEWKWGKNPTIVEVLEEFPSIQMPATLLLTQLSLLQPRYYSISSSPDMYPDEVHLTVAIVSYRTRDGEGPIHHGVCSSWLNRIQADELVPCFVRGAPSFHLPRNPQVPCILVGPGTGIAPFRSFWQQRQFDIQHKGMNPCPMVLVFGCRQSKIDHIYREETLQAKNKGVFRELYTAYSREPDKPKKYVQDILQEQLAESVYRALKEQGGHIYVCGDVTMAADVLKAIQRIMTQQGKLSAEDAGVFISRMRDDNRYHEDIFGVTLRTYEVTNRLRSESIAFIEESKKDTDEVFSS
T1 sequence (P35228 whole entry): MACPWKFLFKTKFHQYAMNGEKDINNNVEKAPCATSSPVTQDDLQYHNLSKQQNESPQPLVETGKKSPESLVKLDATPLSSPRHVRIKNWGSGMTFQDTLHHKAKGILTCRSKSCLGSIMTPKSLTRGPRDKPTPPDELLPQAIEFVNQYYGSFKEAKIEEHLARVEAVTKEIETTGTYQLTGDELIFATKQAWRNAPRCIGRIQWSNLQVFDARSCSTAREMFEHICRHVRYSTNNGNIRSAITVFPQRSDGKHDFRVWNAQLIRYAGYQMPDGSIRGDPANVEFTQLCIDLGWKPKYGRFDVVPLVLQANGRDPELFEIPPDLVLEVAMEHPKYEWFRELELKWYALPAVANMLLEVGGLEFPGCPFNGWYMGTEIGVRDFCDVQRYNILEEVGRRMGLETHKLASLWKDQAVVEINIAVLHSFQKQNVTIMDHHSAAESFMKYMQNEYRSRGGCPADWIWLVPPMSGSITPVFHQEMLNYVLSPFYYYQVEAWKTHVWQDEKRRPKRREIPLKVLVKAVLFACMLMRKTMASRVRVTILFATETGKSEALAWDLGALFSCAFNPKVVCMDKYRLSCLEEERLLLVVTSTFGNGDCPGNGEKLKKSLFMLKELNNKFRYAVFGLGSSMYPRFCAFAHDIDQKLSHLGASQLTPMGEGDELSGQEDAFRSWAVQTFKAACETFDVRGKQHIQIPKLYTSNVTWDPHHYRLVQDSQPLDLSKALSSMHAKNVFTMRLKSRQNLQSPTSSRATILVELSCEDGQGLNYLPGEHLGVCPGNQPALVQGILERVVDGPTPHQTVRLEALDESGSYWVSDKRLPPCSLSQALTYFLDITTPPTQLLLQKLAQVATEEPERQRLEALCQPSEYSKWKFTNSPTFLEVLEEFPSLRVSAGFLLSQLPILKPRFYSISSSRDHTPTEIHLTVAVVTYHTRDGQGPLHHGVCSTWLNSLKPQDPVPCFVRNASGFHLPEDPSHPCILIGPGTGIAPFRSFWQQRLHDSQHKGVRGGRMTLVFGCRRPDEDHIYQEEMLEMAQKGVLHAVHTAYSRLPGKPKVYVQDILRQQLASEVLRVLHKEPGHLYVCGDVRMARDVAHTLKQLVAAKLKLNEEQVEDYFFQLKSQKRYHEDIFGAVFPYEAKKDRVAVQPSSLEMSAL

As usually defined, the inhibition is the percentage by which the read-out fell short of the control. The term IC50 denotes the concentration at which inhibition is half-maximal. `COc1ccc(N)c(C(O)CCNC(=N)c2ccccc2)c1` (stereo not given): the inhibition turned out to be 95.9% in series [1] and 7.18% in series [2]. In addition, the Activity entry in series [3] was “Non-Toxic”. Also, the cytotoxicity at 0.5 h, 500 µM in series [4] amounted to 20%. In addition, the IC50 is greater than 1000 µM in series [5] and 22.5 µM in series [6].

For the compound `N=C(NCCC(=O)c1ccccc1N)c1ccc(C(F)(F)F)cc1`, the inhibition in series [1] was determined as 68.6%; in series [2] it was 56%.

On to `CC(=N)NCCC(=O)c1ccccc1N`, for which the figures for the inhibition in series [1] and in series [2] were 22.2% and 88.8%, respectively. Besides, the IC50 is 325 µM in series [5] and greater than 1000 µM in series [6].

Turning to `COc1ccc(N)c(C(O)CCNC(=N)c2ccc(C(F)(F)F)cc2)c1` (stereo not given), the inhibition in series [1] stood at 99.6%; in series [2], 12.5%. In series [7], the “inhibition (INH)” value is “Not Active”. In addition, the Activity result in series [3] is “Non-Toxic”. In addition, the cytotoxicity at 0.5 h, 500 µM in series [4] turned out to be 20%. In addition, the figures for the IC50 in series [5] and in series [6] were greater than 1000 µM and 20 µM, respectively.

Consider `COc1ccc(N)c(C(O)CCNC(C)=N)c1` (stereo not given), for which the inhibition in series [1] stood at 57.4%; in series [2] it was 19%.

As for `COc1ccc(N)c(C(=O)CCNC(=N)c2ccccc2)c1`, the inhibition was 94.7% in series [1] and 85.9% in series [2]. Moreover, in series [3], the Activity result is listed as “Non-Toxic”. In addition, the cytotoxicity at 0.5 h, 500 µM in series [4] was 20%. The IC50 amounted to 194 µM in series [5] and 45.2 µM in series [6].

For the compound `CC(=N)NCCC(O)c1cc(Cl)ccc1N` (stereo not given), the inhibition stood at 49.1% in series [1] and 66.1% in series [2].

As for `COc1ccc(N)c(C(=O)CCNC(C)=N)c1`, the inhibition was 97.6% in series [1] and 89.2% in series [2]. Moreover, the IC50 in series [5] is 223 µM; in series [6] it was 59.7 µM.

Regarding `N=C(NCCC(O)c1ccccc1N)c1ccc(Cl)cc1` (stereo not given), the inhibition was found to be 73.2% in series [1] and 31.6% in series [2].

As for `N=C(NCCC(=O)c1ccccc1N)c1ccccc1`, the inhibition in series [1] amounted to 35.6%; in series [2], 66.5%.

Regarding `CNC(=S)NCCC(O)c1cc(OC)ccc1N` (stereo not given), the IC50 in series [5] worked out at 130 µM; in series [6], 180 µM.

As for `N=C(NCCC(=O)c1ccccc1N)c1ccc(Cl)cc1`, the inhibition in series [1] was determined as 33.4%; in series [2] it was 37.4%.

Take `CC(=N)NCCC(O)c1ccccc1N` (stereo not given): the inhibition in series [1] came out at 16.2%; in series [2], 28.3%.

For the compound `COc1ccc(N)c(C(O)CCNC(=N)c2ccc(Cl)cc2)c1` (stereo not given), the inhibition in series [1] was 81%; in series [2], 58.5%.

In the case of `N=C(NCCC(O)c1ccccc1N)c1ccc(C(F)(F)F)cc1` (stereo not given), the inhibition in series [1] came out at 60.5%; in series [2] it was 36.5%.

Take `CCNC(=O)NCCC(=O)c1cc(Cl)ccc1N`: the figures for the IC50 in series [5] and in series [6] were greater than 1000 µM and 100 µM, respectively.

With `COC(=O)[C@@H](N)CCCNC(=N)N[N+](=O)[O-]` [L-NAME], in series [8], the “inhibition (INH)” value is “Active”.

As to `N=C(NCCC(O)c1ccccc1N)c1ccccc1` (stereo not given), the inhibition in series [1] came out at 64.1%; in series [2] it was 23.2%.

Regarding `CC(=N)NCCC(=O)c1cc(Cl)ccc1N`, the inhibition in series [1] was found to be 99.1%; in series [2], 19.9%. Besides, the Activity result in series [3] is recorded as “Non-Toxic”. The cytotoxicity at 0.5 h, 500 µM in series [4] stood at 20%. Also, the IC50 in series [5] is greater than 1000 µM; in series [6], 25.6 µM.

In the case of `COc1ccc(N)c(C(=O)CCNC(=N)c2ccc(Cl)cc2)c1`, the inhibition in series [1] turned out to be 75.1%; in series [2], 86.4%.
